Measurements as given in ChEMBL document CHEMBL4725355, “Design, Synthesis, and Preclinical Evaluation of 3-Methyl-6-(5-thiophenyl)-1,3-dihydro-imidazo[4,5-b]pyridin-2-ones as Selective GluN2B Negative Allosteric Modulators for the Treatment of Mood Disorders” (J Med Chem, 2020).

What was measured:
[1] = Negative allosteric modulation of human GluN1a/GluN2D receptor expressed in CHO cells assessed as inhibition of glutamate and glycine-induced calcium flux preincubated for 5 mins followed by glutamate and glycine addition and measured after 5 mins by calcium 5 dye based FLIPR assay; assay type: cell-based
Method in brief: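 Tet-On CHO T-Rex cells expressing hGluN1a with GluN2A, 2B, 2C or 2D, plated at 20,000 cells/well and induced 24 h before the assay in the presence of ketamine. Cells loaded 1 h at room temperature with Calcium 5 dye, pH 7.4 HEPES buffer. Compound added 5 min, then glutamate (~EC80) plus 10 µM glycine for 5 min; FLIPR fluorescence normalized to control wells. Three independent runs in duplicate (two for some).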

[2] = Solubility of compound in phosphate buffer at pH 2 measured after 3 days; assay type: physicochemical; settings: time 3 day
Method in brief: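 Solubility in aqueous buffer at pH 2 and pH 7, and in simulated gastric and intestinal fluids.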

[3] = Ex vivo receptor occupancy at GluN2B in Sprague-Dawley rat assessed as 3-[3H] 1-(azetidin-1-yl)-2-[6-(4-fluoro-3-methyl-phenyl)pyrrolo[3,2-b]pyridin-1-yl]-ethanone labelling at 3 mg/kg, po measured after 6 hrs by autoradiography; assay type: functional
Method in brief: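 Rats dosed orally at 3 mg/kg in 20% HP-β-CD; brains taken at 0.5, 2 and 6 h. Ex vivo autoradiography of brain slices with the ³H pyrrolo[3,2-b]pyridine GluN2B tracer. Labelling expressed relative to matching brain areas of vehicle-treated animals; n=2, ± SEM.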

[4] = Drug level in Sprague-Dawley rat brain cerebellum at 0.03 mg/kg, iv after 120 min by LC-MS/MS analysis; assay type: ADME, organism-based; settings: read-out: Drug uptake
Method in brief: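 Rats (n=3 per group) received a single IV dose of 0.03 mg/kg in 50% (w/v) PEG/water at pH 7.4 and were sacrificed at 5, 10, 30, 60 and 120 min. Cerebellum, cortex, striatum and hippocampus were weighed, homogenized and analyzed by LC-MS/MS, with levels normalized to tissue weight.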

[5] = Drug level in Sprague-Dawley rat brain cerebellum at 0.03 mg/kg, iv after 60 min by LC-MS/MS analysis; assay type: ADME, organism-based; settings: read-out: Drug uptake
Method in brief: (§1)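 Single i.v. dose of 0.03 mg/kg in 50% (w/v) PEG/water, pH 7.4; rats n=3 per group, killed at 5, 10, 30, 60 and 120 min. Cerebellum, cortex, striatum and hippocampus dissected, weighed and homogenized; drug quantified by LC-MS/MS and normalized to tissue weight. P<0.05 taken as significant versus cerebellum.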

[6] = Drug level in Sprague-Dawley rat brain striatum at 0.03 mg/kg, iv after 120 min by LC-MS/MS analysis; assay type: ADME, organism-based; settings: read-out: Drug uptake; method in brief: as §1
[7] = Drug level in Sprague-Dawley rat brain cortex at 0.03 mg/kg, iv after 5 to 120 mins by LC-MS/MS analysis; assay type: ADME, organism-based; settings: in vivo, time 5-120 min; method in brief: as §1
[8] = Intrinsic clearance in dog liver microsomes at 1 uM after 5 to 60 mins in presence of NADPH by LC-MS/MS analysis; assay type: ADME, Canis lupus familiaris, Microsome; settings: time 5-60 min, read-out: CLH
[9] = Intrinsic clearance in cynomolgus monkey liver microsomes at 1 uM after 5 to 60 mins in presence of NADPH by LC-MS/MS analysis; assay type: ADME, Macaca fascicularis, Microsome; settings: time 5-60 min, read-out: CLH
[10] = AUC (infinity) in dog at 0.1 mg/kg, iv by LC-MS/MS analysis; assay type: ADME, organism-based, Canis lupus familiaris; parameters: time infinity, route intravenous, dose 0.1 mg/kg; settings: in vivo
[11] = Cmax in dog at 0.5 mg/kg, po by LC-MS/MS analysis; assay type: ADME, organism-based, Canis lupus familiaris; parameters: route oral, dose 0.5 mg/kg; settings: in vivo
[12] = AUC (infinity) in dog at 0.5 mg/kg, po by LC-MS/MS analysis; assay type: ADME, organism-based, Canis lupus familiaris; parameters: time infinity, route oral, dose 0.5 mg/kg; settings: in vivo
[13] = Tmax in dog at 0.5 mg/kg, po by LC-MS/MS analysis; assay type: ADME, organism-based, Canis lupus familiaris; settings: in vivo
[14] = AUC (infinity) in mouse at 0.5 mg/kg, iv by LC-MS/MS analysis; assay type: ADME, organism-based; parameters: time infinity, route intravenous, dose 0.5 mg/kg; settings: in vivo
[15] = Volume of distribution at steady state in mouse at 0.5 mg/kg, iv by LC-MS/MS analysis; assay type: ADME, organism-based; settings: in vivo, read-out: Vdss
[16] = Cmax in Sprague-Dawley rat at 2.5 mg/kg, po by LC-MS/MS analysis; assay type: ADME, organism-based; parameters: route oral, dose 2.5 mg/kg; settings: in vivo
Method in brief: (§2)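 Rat PK with IV and PO dosing, n=3. The usual doses were 0.5 mg/kg IV and 2.5 mg/kg PO in 20% HP-β-CD. One compound was instead given at 0.1 mg/kg IV and 0.5 mg/kg PO.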

[17] = Half life in Sprague-Dawley rat at 0.5 mg/kg, iv by LC-MS/MS analysis; assay type: ADME, organism-based; settings: in vivo
[18] = Volume of distribution at steady state in Sprague-Dawley rat at 0.5 mg/kg, iv by LC-MS/MS analysis; assay type: ADME, organism-based; settings: in vivo, read-out: Vdss
Method in brief: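 Rat PK at 0.5 mg/kg i.v. and 2.5 mg/kg p.o., vehicle 20% HP-β-CD. n=3, values given as mean ± SD.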

[19] = Clearance in Sprague-Dawley rat at 0.5 mg/kg, iv by LC-MS/MS analysis; assay type: ADME, organism-based; settings: in vivo; method in brief: as §2
[20] = Oral bioavailability in monkey at 0.5 mg/kg by LC-MS/MS analysis; assay type: ADME, organism-based, Macaca mulatta; settings: rhesus monkey, in vivo
[21] = Half life in monkey at 0.1 mg/kg, iv by LC-MS/MS analysis; assay type: ADME, organism-based, Macaca mulatta; settings: rhesus monkey, in vivo
[22] = Volume of distribution at steady state in monkey at 0.1 mg/kg, iv by LC-MS/MS analysis; assay type: ADME, organism-based, Macaca mulatta; settings: rhesus monkey, in vivo, read-out: Vdss
[23] = Tmax in mouse at 2.5 mg/kg, po by LC-MS/MS analysis; assay type: ADME, organism-based; settings: in vivo
[24] = Half life in mouse at 2.5 mg/kg, po by LC-MS/MS analysis; assay type: ADME, organism-based; settings: in vivo
[25] = Oral bioavailability in mouse at 2.5 mg/kg by LC-MS/MS analysis; assay type: ADME, organism-based; settings: in vivo
[26] = Cmax in Sprague-Dawley rat at 500 mg/kg, po administered via gavage after 24 hrs using HPMC formulation by LC-MS/MS analysis; assay type: ADME, organism-based; parameters: route oral, time 24 hrs, dose 500 mg/kg; settings: in vivo
Method in brief: (§3)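 Single oral gavage dose to male Sprague Dawley rats, 3 per dose level. Vehicles were a standard suspension in 5% HPMC (125, 250, 500 or 1000 mg/kg) or a nanosuspension (API:polymer 4:1), with stock diluted in vehicle on the day of dosing (100, 250 or 500 mg/kg). Blood was sampled at time points from 0.5 to 24 h.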

[27] = Cmax in Sprague-Dawley rat at 1000 mg/kg, po administered via gavage after 24 hrs using HPMC formulation by LC-MS/MS analysis; assay type: ADME, organism-based; parameters: route oral, dose 1000 mg/kg, time 24 hrs; settings: in vivo; method in brief: as §3
[28] = Tmax in Sprague-Dawley rat at 1000 mg/kg, po administered via gavage after 24 hrs using HPMC formulation by LC-MS/MS analysis; assay type: ADME, organism-based; settings: in vivo
Method in brief: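 Single oral gavage of a 5% HPMC suspension at 125, 250, 500 or 1000 mg/kg to male Sprague Dawley rats, 3 per group. Plasma was sampled at 6 time points from 0.5 to 24 h.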

[29] = AUC (0 to 24 hrs) in Sprague-Dawley rat at 500 mg/kg, po administered via gavage after 24 hrs using nanosuspension formulation by LC-MS/MS analysis; assay type: ADME, organism-based; parameters: route oral, dose 500 mg/kg, time <=24; settings: in vivo; method in brief: as §3
[30] = Protein binding in human plasma assessed as unbound fraction at 0.5 uM after 6 hrs by equilibrium dialysis method; assay type: ADME, cell-free

Q: With Cn1c(=O)n(CC(=O)N2CCC2)c2cc(-c3ccc(C(F)(F)F)s3)cnc21 as the molecule, how does the IC50 [1] read?
A: The IC50 was greater than 10 µM.

Q: And the solubility at 72 h [2]?
A: Its solubility at 72 h is less than 4 µM.

Q: What about the Occ [3] of the same molecule?
A: The Occ was 31%.

Q: What about the concentration at 2 h [4] of the same molecule?
A: The concentration at 2 h was 6.9 ng/mL.

Q: And the concentration at 1 h [5]?
A: Its concentration at 1 h is 11.9 ng/mL.

Q: And the concentration at 2 h [6]?
A: The concentration at 2 h was 9.8 ng/mL.

Q: And the Drug uptake [7]?
A: Its Drug uptake is “Active”.

Q: What about the microsomal CLint at 1 µM [8] of the same molecule?
A: Its microsomal CLint at 1 µM is 14.7 µL/min/mg.

Q: What about the microsomal CLint at 1 µM [9] of the same molecule?
A: The microsomal CLint at 1 µM was 16.6 µL/min/mg.

Q: What about the AUC(0-inf) [10] of the same molecule?
A: The AUC(0-inf) was 126 ng·h/mL.

Q: And the Cmax [11]?
A: Its Cmax is 351 ng/mL.

Q: And the AUC(0-inf) [12]?
A: The AUC(0-inf) was 268 ng·h/mL.

Q: And the Tmax [13]?
A: The Tmax was 15 min.

Q: And the AUC(0-inf) [14]?
A: The AUC(0-inf) was 156 ng·h/mL.

Q: And the Vd [15]?
A: Its Vd is 3.2 L/kg.

Q: What about the Cmax [16] of the same molecule?
A: The Cmax was 479 ng/mL.

Q: And the half-life [17]?
A: Its half-life is 48 min.

Q: What about the Vd [18] of the same molecule?
A: Its Vd is 1.9 L/kg.

Q: And the clearance [19]?
A: The clearance was 30 mL/min/kg.

Q: What about the bioavailability [20] of the same molecule?
A: Its bioavailability is 41%.

Q: What about the half-life [21] of the same molecule?
A: The half-life was 66 min.

Q: What about the Vd [22] of the same molecule?
A: Its Vd is 0.8 L/kg.

Q: What about the Tmax [23] of the same molecule?
A: Its Tmax is 18 min.

Q: What about the half-life [24] of the same molecule?
A: Its half-life is 144 min.

Q: And the bioavailability [25]?
A: The bioavailability was 69%.

Q: What about the Cmax [26] of the same molecule?
A: The Cmax was 6140 ng/mL.

Q: What about the Cmax [27] of the same molecule?
A: The Cmax was 7010 ng/mL.

Q: What about the Tmax [28] of the same molecule?
A: The Tmax was 138 min.

Q: What about the AUC(0-t) [29] of the same molecule?
A: Its AUC(0-t) is 156000 ng·h/mL.

Q: What about the fraction unbound at 6 h, 0.5 µM [30] of the same molecule?
A: Its fraction unbound at 6 h, 0.5 µM is 0.046.
